Experimental findings from ChEMBL document CHEMBL1153988 (J Med Chem, 2009) are described below.

Series [1] deals with Mus musculus. As to the kind of experiment: Teratogenic effect in SWV mouse assessed as number of litters at 301 mg/kg, ip administered on morning of day 8 of gestation. In kind it is toxicity, organism-based. Details: dose 301 mg/kg, route intraperitoneal. Conditions: in vivo. Put shortly:
(§1)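 Inbred SWV mouse strain, highly susceptible to valproate-induced neural tube defects. Each pregnant dam received a single ip injection on gestation day 8.5. Test compounds spanned 1.8-4.2 mmol/kg, the reference drug was given as its sodium salt, and controls received 25% aqueous Cremophor EL. Groups were compared by Fisher's exact test (p < 0.05).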

The subject of series [2] is Rattus norvegicus. As to the kind of experiment: Anticonvulsant activity in po dosed albino Sprague-Dawley rat assessed as protection against scMet-induced seizures. In kind it is functional. Put shortly: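 Male Sprague-Dawley albino rats (100-150 g) were dosed orally in 0.5% methylcellulose and tested by MES or by sc pentylenetetrazol (2.82% in 0.9% saline). Doses were varied to give 3-4 points between 0% and 100% protection. ED50 and 95% confidence intervals came from probit analysis.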

The test system of series [3] is Mus musculus. As to the kind of experiment: Teratogenic effect in SWV mouse assessed as resorptions at 301 mg/kg, ip administered on morning of day 8 of gestation. In kind it is toxicity, organism-based. Details: dose 301 mg/kg, route intraperitoneal. Conditions: in vivo. Put shortly: as §1
In series [4] the test system is Mus musculus. As to the kind of experiment: Teratogenic effect in SWV mouse assessed as dead fetuses at 600 mg/kg, ip administered on morning of day 8 of gestation. Type of series: toxicity, organism-based. To be noted: in vivo. Details: dose 600 mg/kg, route intraperitoneal.
In series [5] the test system is Mus musculus. The experiment in a line: Teratogenic effect in SWV mouse assessed as live fetuses at 452 mg/kg, ip administered on morning of day 8 of gestation. To be noted: in vivo. In kind it is toxicity, organism-based. On the set-up: dose 452 mg/kg, route intraperitoneal. Summed up:
as §1

Series [6] relates to Mus musculus. The experiment in a line: Teratogenic effect in SWV mouse assessed as number of implants at 452 mg/kg, ip administered on morning of day 8 of gestation. To be noted: in vivo. On the set-up: dose 452 mg/kg, route intraperitoneal. Type of series: toxicity, organism-based. Put shortly:
as §1

Series [7] concerns Mus musculus. As to the kind of experiment: Teratogenic effect in SWV mouse assessed as number of litters at 600 mg/kg, ip administered on morning of day 8 of gestation. In kind it is toxicity, organism-based. Details: dose 600 mg/kg, route intraperitoneal. Conditions: in vivo. Put shortly:
as §1

The subject of series [8] is Mus musculus. As to the kind of experiment: Teratogenic effect in SWV mouse assessed as number of litters at 452 mg/kg, ip administered on morning of day 8 of gestation. Type of series: toxicity, organism-based. Conditions: in vivo. On the set-up: dose 452 mg/kg, route intraperitoneal. Summed up:
as §1

Series [9] concerns Mus musculus. The experiment in a line: Teratogenic effect in SWV mouse assessed as number of implants at 301 mg/kg, ip administered on morning of day 8 of gestation. Type of series: toxicity, organism-based. Details: dose 301 mg/kg, route intraperitoneal. Conditions: in vivo. Put shortly: as §1
Series [10] deals with Mus musculus. The experiment in a line: Teratogenic effect in SWV mouse assessed as dead fetuses at 301 mg/kg, ip administered on morning of day 8 of gestation. On the set-up: dose 301 mg/kg, route intraperitoneal. Type of series: toxicity, organism-based. Conditions: in vivo.
For series [11], the system named is Mus musculus. As to the kind of experiment: Teratogenic effect in SWV mouse assessed as dead fetuses at 452 mg/kg, ip administered on morning of day 8 of gestation. In kind it is toxicity, organism-based. On the set-up: dose 452 mg/kg, route intraperitoneal. Conditions: in vivo.
Series [12] has as its system Mus musculus. The experiment in a line: Teratogenic effect in SWV mouse assessed as resorptions at 452 mg/kg, ip administered on morning of day 8 of gestation. To be noted: in vivo. Type of series: toxicity, organism-based. On the set-up: dose 452 mg/kg, route intraperitoneal. Summed up:
as §1

The subject of series [13] is Mus musculus. The experiment in a line: Teratogenic effect in SWV mouse assessed as live fetuses at 301 mg/kg, ip administered on morning of day 8 of gestation. In kind it is toxicity, organism-based. To be noted: in vivo. Details: dose 301 mg/kg, route intraperitoneal. Put shortly:
as §1

In series [14] the test system is Mus musculus. As to the kind of experiment: Teratogenic effect in SWV mouse assessed as number of implants at 600 mg/kg, ip administered on morning of day 8 of gestation. In kind it is toxicity, organism-based. Details: dose 600 mg/kg, route intraperitoneal. To be noted: in vivo. Put shortly:
as §1

Series [15] concerns Mus musculus. As to the kind of experiment: Teratogenic effect in SWV mouse assessed as live fetuses at 600 mg/kg, ip administered on morning of day 8 of gestation. On the set-up: dose 600 mg/kg, route intraperitoneal. To be noted: in vivo. In kind it is toxicity, organism-based. Put shortly:
as §1

Series [16] relates to Mus musculus. The experiment in a line: Anticonvulsant activity in ip dosed CF1 albino mouse assessed as protection against 44 mA-current-induced seizure by 6Hz psychomotor seizure test. Type of series: functional. Put shortly:
(§2)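 In the 6 Hz psychomotor seizure test, male CF no. 1 albino mice (18-25 g) received the compound ip in 0.5% methylcellulose. Stimulation was at 32 or 44 mA. Doses were varied to give 3-4 points between 0% and 100% protection, and ED50 with 95% confidence interval came from probit analysis.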

The subject of series [17] is Mus musculus. The experiment in a line: Teratogenic effect in VPA-induced SWV mouse assessed as fetuses with neural tube deffects at 301 mg/kg, ip administered on morning of day 8 of gestation. Type of series: toxicity, organism-based. On the set-up: dose 301 mg/kg, route intraperitoneal. Conditions: in vivo. Put shortly:
as §1

Series [18] deals with Mus musculus. As to the kind of experiment: Teratogenic effect in SWV mouse assessed as resorptions at 600 mg/kg, ip administered on morning of day 8 of gestation. In kind it is toxicity, organism-based. On the set-up: dose 600 mg/kg, route intraperitoneal. To be noted: in vivo. Summed up: as §1
The species named for series [19] is Rattus norvegicus. As to the kind of experiment: Protective index, ratio of TD50 for albino Sprague-Dawley rat to ED50 for maximal electroshock-induced albino Sprague-Dawley rat seizure model. Type of series: functional. Summed up:
(§3)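 Protective index is the rat TD50 (minimal motor impairment) divided by the ED50 in the MES or sc pentylenetetrazol test. Male Sprague-Dawley rats were dosed orally in 0.5% methylcellulose, and both values came from probit analysis.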

For series [20], the species on record is Mus musculus. As to the kind of experiment: Protective index, ratio of TD50 for CF1 albino mouse to ED50 for maximal electroshock-induced CF1 albino seizure mouse model. In kind it is functional. Put shortly: (§4)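 Ratio of TD50 to ED50 (MES or scMet) in male CF no. 1 mice (18-25 g) given ip doses in 0.5% methylcellulose. TD50 comes from minimal motor impairment: the dose was varied until four points lay between no impairment and all animals impaired. Both TD50 and ED50 were derived by probit analysis with 95% confidence intervals.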
(In general: Protection in the maximal electroshock model is a classic sign of anticonvulsant action.)

The subject of series [21] is Mus musculus. As to the kind of experiment: Anticonvulsant activity in ip dosed CF1 albino mouse assessed as protection against scMet-induced seizures. In kind it is functional. Summed up: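 Adult male CF no. 1 albino mice (18-25 g) dosed ip with compound suspended in 0.5% methylcellulose (0.01 mL/g body weight). Seizures were induced by subcutaneous pentylenetetrazol, given as a 0.85% solution in 0.9% saline. ED50 was found by varying the dose to give 3-4 points between 0% and 100% protection, then probit analysis with 95% confidence intervals.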

The species named for series [22] is Mus musculus. As to the kind of experiment: Protective index, ratio of TD50 for CF1 albino mouse to ED50 for 44 mA-current-induced CF1 albino mouse seizure model. In kind it is functional. Put shortly: (§5)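 Protective index is the mouse TD50 (minimal motor impairment) divided by the 6 Hz test ED50 at 32 or 44 mA. Male CF no. 1 mice were dosed ip in 0.5% methylcellulose, and values came from probit analysis.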

For series [23], the species on record is Rattus norvegicus. As to the kind of experiment: Protective index, ratio of TD50 for albino Sprague-Dawley rat to ED50 for scMet-induced albino Sprague-Dawley rat seizure model. In kind it is functional. Put shortly:
as §3

Series [24] is filed under the species Mus musculus. As to the kind of experiment: Protective index, ratio of TD50 for CF1 albino mouse to ED50 for scMet-induced CF1 albino seizure mouse model. In kind it is functional. Summed up:
as §4

In series [25] the test system is Mus musculus. As to the kind of experiment: Anticonvulsant activity in ip dosed CF1 albino mouse assessed as protection against maximal electroshock-induced seizures. Type of series: functional. Put shortly: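 Male CF no. 1 albino mice (18-25 g) were dosed ip in 0.5% methylcellulose and tested by maximal electroshock. Doses were varied to give 3-4 points between 0% and 100% protection. ED50 with 95% confidence interval came from probit analysis.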

Series [26] has as its system Mus musculus. The experiment in a line: Anticonvulsant activity in ip dosed CF1 albino mouse assessed as protection against 32 mA current-induced seizure by 6Hz psychomotor seizure test. Type of series: functional. Put shortly:
as §2

The nature of series [27]: Neurotoxicity in po dosed albino Sprague-Dawley rat assessed as minimal motor impairment. Type of series: toxicity, organism-based. Conditions: in vivo. Summed up: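 Rats: male Sprague-Dawley (100-150 g), oral dosing in 0.5% methylcellulose. Doses were varied to give four points between no minimal motor impairment and all animals impaired. TD50 and 95% confidence intervals came from probit analysis.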

The species named for series [28] is Mus musculus. The experiment in a line: Protective index, ratio of TD50 for CF1 albino mouse to ED50 for 32 mA current-induced CF1 albino mouse seizure model. Type of series: functional. Summed up:
as §5

Series [29] relates to Rattus norvegicus. As to the kind of experiment: Anticonvulsant activity in po dosed albino Sprague-Dawley rat assessed as protection against maximal electroshock-induced seizures. In kind it is functional.
Series [30] deals with Mus musculus. As to the kind of experiment: Neurotoxicity in ip dosed CF1 albino mouse assessed as minimal motor impairment. In kind it is toxicity, organism-based. Conditions: mouse, in vivo. Put shortly: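 Mice: male CF no. 1 albino (18-25 g), ip dosing in 0.5% methylcellulose. Minimal motor impairment was scored, with doses varied to give four points between no impairment and all animals impaired.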

As to `CCCC(CCC)C(=O)O` [VALPROIC ACID], the Activity with Mus musculus [1] is reported as 12; in the series with Mus musculus [3], 11%; in the series with Mus musculus [4] it was 10.7%; in the series with Mus musculus [5], 88.1%; in the series on Mus musculus [6], 160; in the series with Mus musculus [7], 13. Further, the Activity in the series with Mus musculus [8] is 13; with Mus musculus [9], 154; with Mus musculus [10], 2.6%; in the series with Mus musculus [11], 0.6%; in the series with Mus musculus [12], 11.3%; in the series on Mus musculus [13] it was 86.4%. Also, the Activity in the series with Mus musculus [14] was found to be 131; in the series on Mus musculus [15], 81.7%; with Mus musculus [17], 1.5%; in the series on Mus musculus [18] it was 7.6%. The ED50 (usually the dose that gives a 50% effect, or the effect in half of the subjects) in the series on Rattus norvegicus [2] was determined as 646 mg/kg; with Mus musculus [16] it was 310 mg/kg.
Regarding `CCCC(CCC)C(N)=O` [VALPROMIDE], the ED50 with Rattus norvegicus [2] was 59 mg/kg; in the series on Mus musculus [21] it was 55 mg/kg; in the series on Mus musculus [25], 56 mg/kg; in the series on Mus musculus [26], 57 mg/kg; with Mus musculus [16] it was 66 mg/kg; in the series on Rattus norvegicus [29], 32 mg/kg. Moreover, the ED50 in the series with Mus musculus [30] was 81 mg/kg. Also, the PI in the series listed under Rattus norvegicus [19] was determined as 2.7; in the series filed under Mus musculus [20], 1.4; in the series listed under Mus musculus [22], 1.2; in the series listed under Rattus norvegicus [23], 1.5; in the series filed under Mus musculus [24], 1.5; in the series listed under Mus musculus [28], 1.4. Besides, the TD50 (usually the 50% point of the dose-response relation for the toxic effect studied) in series [27] stood at 87 mg/kg.
